Hits are enriched below; roughly 3.1% of the tested compounds scored in any of these assays.
PAFAH2 FP inh – PAFAH2 (human) inhibition | Q99487 | recombinant PAFAH2, FP-rhodamine activity probe, fluorescence polarization | inhibition, % at 3.39 µM | 340,000 compounds, 0.99% hits;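 active = inhibition above the mean over all tested compounds plus 3 SD, cut at about 30% in these data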;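 note: inhibitors block probe labeling of enzyme so polarization drops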
Apaf-1 inh – human Apaf-1 inhibition. reconstituted apoptosome caspase-3 activity, DEVD-Rh110 fluorescence. 330,000 compounds, 0.71% hits. inhibition, % at 20 µM. O14727. AID 489030; active = inhibition of at least 40% at 20 µM
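Assay system – apoptosome proteins · Medium – Hepes buffer, pH 7.5 · Also added – cytochrome c with DEVD-Rh110 · Timing – 30 min compound preincubation, 50 min activation, room temperature · Detection – Rh110 fluorescence, excitation 480 nm, emission 540 nm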
PAFAH1B3 FP inh – PAFAH1B3 (human) inhibition. Q15102. recombinant PAFAH1B3, FP-rhodamine probe, fluorescence polarization. inhibition, % at 3.39 µM. 340,000 compounds, 0.28% hits. AID 492972;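 active = inhibition above the screen-wide average of all tested compounds plus 3 SD, cut at about 25% in these data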
pPAFAH FP inh – inhibitors of human plasma PAF acetylhydrolase (pPAFAH); 330,000 compounds, 1.5% hits; recombinant pPAFAH, FP-rhodamine probe fluorescence polarization; AID 463082; inhibition, % at 3.39 µM; Q13093;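 active = inhibition above the mean inhibition across the screen plus 3 SD, cut at about 25% in these data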;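 note: inhibitors block binding of the rhodamine activity-based probe so polarization drops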
Target sequence (Q13093 whole entry, looked up): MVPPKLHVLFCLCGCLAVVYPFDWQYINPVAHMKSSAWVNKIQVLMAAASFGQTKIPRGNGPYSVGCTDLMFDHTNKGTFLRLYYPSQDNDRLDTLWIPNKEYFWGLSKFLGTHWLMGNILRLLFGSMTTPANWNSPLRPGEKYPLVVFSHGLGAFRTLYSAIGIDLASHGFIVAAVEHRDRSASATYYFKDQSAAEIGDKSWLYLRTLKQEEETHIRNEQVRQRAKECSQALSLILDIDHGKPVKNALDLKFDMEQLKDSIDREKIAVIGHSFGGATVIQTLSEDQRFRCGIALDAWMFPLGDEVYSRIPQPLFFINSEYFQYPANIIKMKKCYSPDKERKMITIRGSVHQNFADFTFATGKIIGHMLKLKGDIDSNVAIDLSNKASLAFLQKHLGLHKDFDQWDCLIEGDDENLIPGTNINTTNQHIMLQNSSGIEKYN
PAFAH1B2 FP inh – blocks human PAF acetylhydrolase 1b catalytic subunit 2 | AID 492953 | recombinant PAFAH1B2, FP-rhodamine activity probe, fluorescence polarization | 340,000 compounds, 1.2% hits | inhibition, % at 3.39 µM | P68402;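 active = inhibition above the mean of all tested compounds plus 3 SD, cut at about 24% in these data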
Target sequence (P68402 whole entry, looked up): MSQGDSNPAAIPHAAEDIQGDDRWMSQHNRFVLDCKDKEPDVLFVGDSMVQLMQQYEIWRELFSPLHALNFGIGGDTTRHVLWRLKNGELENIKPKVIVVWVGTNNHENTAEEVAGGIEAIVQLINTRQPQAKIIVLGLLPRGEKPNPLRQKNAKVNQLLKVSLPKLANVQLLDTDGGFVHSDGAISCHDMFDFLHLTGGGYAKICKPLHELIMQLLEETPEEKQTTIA
Large screens that a line does not name were inactive.

COc1cc(OC)cc(C(=O)OCC(=O)NCCCc2ccccc2)c1	none
COc1ccc(NC(=O)N2CCCC(c3nc(-c4ccc(C(C)C)cc4)no3)C2)cc1 (configuration not stated)	PAFAH1B2 FP inh 29.6
Cn1c(=O)c2c(ncn2CCOc2cccc(Br)c2)n(C)c1=O	none
CC1CCC2(CC1)NC(=O)N(CC(=O)Nc1ccc(F)cc1)C2=O (configuration not stated)	none
O=C(Cc1ccc(S(=O)(=O)N2CCOCC2)s1)Nc1cc(Cl)ccc1Cl	PAFAH2 FP inh 41.2, pPAFAH FP inh 27.6
Cc1ccc(S(=O)(=O)/N=C2\SC(CC(=O)Nc3ccc(F)cc3)C(=O)N2c2ccccc2)cc1 (configuration not stated)	PAFAH1B2 FP inh 32
Cc1nc(S/C(=C\c2ccc(OCc3ccccc3Cl)cc2)C(=O)O)n[nH]1	none
C/C(=C\c1ccccc1)C1Nc2cccc3cccc(c23)N1	Apaf-1 inh 41 (no result: PAFAH2 FP inh, PAFAH1B3 FP inh, PAFAH1B2 FP inh)
CC(C)(C)c1ccc(OCC(=O)NNC(=O)Cc2cccs2)cc1	PAFAH1B2 FP inh 26
CCOc1ccc(CCNC(=O)c2cccc(S(=O)(=O)N3CCN(C(C)=O)CC3)c2)cc1OCC	none
O=C(COc1ccccc1)N1CCN(S(=O)(=O)c2ccc(Cl)cc2)CC1	PAFAH1B2 FP inh 31
O=C(Cn1nnc(-c2cc(C(F)(F)F)cc(C(F)(F)F)c2)n1)NNC(=S)Nc1ccc(Cl)cc1	pPAFAH FP inh 27.2
O=C(COC(=O)c1cc(S(=O)(=O)NCc2ccccc2)ccc1O)NCc1ccccc1	none
O=C(OCC(=O)C12CC3CC(CC(C3)C1)C2)c1ccccn1	PAFAH1B2 FP inh 24.7
CCC(C)NC(=O)CSc1nnc(-c2cc(OC)c(OC)c(OC)c2)c(-c2cc(OC)c(OC)c(OC)c2)n1 (configuration not stated)	none
Cc1ccc(-n2cccc2/C=C2/C(=N)N3C(=NC2=O)SN=C3S(C)(=O)=O)cc1	PAFAH1B2 FP inh 27.7
COc1cc(NC(=O)CCc2nnc3ccc(N4CCN(C)CC4)nn23)cc(OC)c1	none
Cc1cccc(Nc2nnc(SCC(O)=C(C#N)c3nc4ccccc4[nH]3)s2)c1	PAFAH1B2 FP inh 26 (no result: Apaf-1 inh, pPAFAH FP inh)
O=C(Oc1ccccc1F)c1ccc2c(=O)n3c(nc2c1)CCC3	none
Cc1cc2nn(-c3ccc(F)cc3)nc2cc1N	none
O=C(COc1ccccc1[N+](=O)[O-])OC1CCS(=O)(=O)C1 (configuration not stated)	none
FC(F)(F)c1cc(CCN2CCNC[C@H]2Cc2cccc3ccccc23)cc(C(F)(F)F)c1	Apaf-1 inh 72
CC(C)C(NS(=O)(=O)c1cccc(C(F)(F)F)c1)C(=O)N1CCc2ccccc2C1 (configuration not stated)	PAFAH1B2 FP inh 26
O=C(N/N=C/c1ccccc1OCc1ccccc1)c1cccs1	none
CC(C(=O)Nc1ccc(O)cc1C(=O)O)N1C(=O)/C(=C\c2cccs2)SC1=S (configuration not stated)	pPAFAH FP inh 28
CCN(c1ccc(OCC(=O)OCC(=O)Nc2ccc(F)c(F)c2F)cc1)S(=O)(=O)c1ccccc1	PAFAH1B2 FP inh 40 (no result: Apaf-1 inh)
C[C@@H]1CCCCCCCCC(=O)OCCN(C(=O)OC(C)(C)C)[C@H](C)CCCCCCCCC(=O)OCCN(C(=O)OC(C)(C)C)[C@H](C)CCCCCCCCC(=O)OCCN1C(=O)OC(C)(C)C	none (no result: PAFAH2 FP inh, PAFAH1B3 FP inh, PAFAH1B2 FP inh)
Cc1cc(C)n2nc(SCC(=O)NC3CCCCC3C)nc2n1 (configuration not stated)	none (no result: Apaf-1 inh)
CC1(C(=O)NCc2ccc(F)cc2)Oc2ccccc2NC1=O (configuration not stated)	PAFAH1B2 FP inh 30
CC(C)(C)C(C(=O)Oc1ccccc1)c1ccccc1 (configuration not stated)	none
Cc1cc(/C=N/n2c(COc3ccccc3)nc3ccccc3c2=O)c(O)c([N+](=O)[O-])c1	pPAFAH FP inh 31
O=C(N/N=C/c1c(O)ccc2ccccc12)c1cccc(C(F)(F)F)c1	pPAFAH FP inh 30.2
C#CCOCCOCCOCCNc1nc(N2CCN(C(=O)CCCCCCCCCCNC(=O)[C@H]([C@@H](C)CC)n3cc(CCCCCN)nn3)CC2)nc(N2CCN(C(=O)CCCCCCCCCCNC(=O)[C@@H]([C@H](C)CC)n3cc(CCCCCN)nn3)CC2)n1	Apaf-1 inh 78 (no result: PAFAH2 FP inh, PAFAH1B3 FP inh, PAFAH1B2 FP inh)
Cc1ccc(C)c(S(=O)(=O)N2CCN(C(=O)CSc3ccccc3F)CC2)c1	none
O=C(Cc1cccc2ccccc12)Nc1ccc(O)cc1C(=O)O	none
C=CCOc1ccc(/C=C/C(=O)OCC(=O)N2CCC(c3ccccc3)=N2)cc1	none
Cc1ccc(NC(=O)CN(C)C(=O)C(Sc2ccccc2)c2ccccc2)cc1 (configuration not stated)	none
Cn1nnc(NC(=O)CSc2ccc(Cl)cc2)n1	PAFAH1B2 FP inh 24.7
Cc1ccc(C)c(NS(=O)(=O)c2ccc(OCC(=O)NCC3CCCO3)cc2)c1 (configuration not stated)	pPAFAH FP inh 28
CN1c2ccccc2N(C)C1(C)c1cccc2ccccc12	none
C/C=C/C(=O)OCC(=O)Nc1ccc(OC)c(OC)c1	none
Cc1cc(=O)n2c3c(c4c(cc13)c(CN(C)C)cc(=O)n4C)OC2	none (no result: Apaf-1 inh, pPAFAH FP inh)
CCc1ccc(S(=O)(=O)NCCc2csc(-c3ccccc3)n2)s1	PAFAH1B2 FP inh 39
C/C(=N\OC(=O)c1ccc(F)cc1)c1nccs1	PAFAH2 FP inh 33.0
O=C(c1ccc(CS(=O)Cc2ccc(Cl)cc2)o1)N1CCN(c2ccc(F)cc2)CC1 (configuration not stated)	pPAFAH FP inh 30
CC(C)c1ccc(CN(C)C(=O)c2ccc(S(=O)(=O)NCc3ccco3)cc2)cc1	none
COc1cccc2c(=O)c3c([nH]c12)OC(C)(C)C3	none
CCc1ccc(CNc2ccc(N3CCN(C(C)=O)CC3)cc2)cc1	pPAFAH FP inh 30.2
COc1ccccc1NS(=O)(=O)c1cc(C(=O)NCC(c2ccc(F)cc2)N2CCOCC2)ccc1C (configuration not stated)	none
N#Cc1c(-c2c(Cl)cccc2Cl)noc1/C=C/Nc1ccc(C(=O)O)cc1	pPAFAH FP inh 24.6
CC(C)Cn1c(N)c(C(=O)COC(=O)c2cccn2C)c(=O)n(C)c1=O	none
COc1cc(/C=N/N=C2/NC(=O)C(CC(=O)O)S2)ccc1OCc1ccc(Cl)cc1 (configuration not stated)	none
O=C(O)c1ccc(-n2cccc2/C=C2/SC(=O)N(CC(=O)N3CCCC3)C2=O)cc1	PAFAH2 FP inh 38, pPAFAH FP inh 34
CCN(CC)CCOC(=O)c1ccc(NC(=O)CCCN2C(=O)/C(=C\c3cccs3)SC2=S)cc1	Apaf-1 inh 60
CC(C)NS(=O)(=O)c1ccc(OCC(=O)NCc2ccco2)cc1	none
Cc1cccc(NS(=O)(=O)c2cc(C(=O)NCCC3=CCCCC3)ccc2Cl)c1	PAFAH1B2 FP inh 25
O=C(COC(=O)c1ccc(-c2ccccc2)cc1)Nc1ccccc1-c1ccccc1	none (no result: Apaf-1 inh)
CC1CCCN(S(=O)(=O)c2ccc(NC(=O)[C@@H]3CCCN3C(=O)c3cccs3)cc2)C1 (some centres not stated)	pPAFAH FP inh 30
Nc1cccc2cc(S(=O)(=O)O)ccc12	PAFAH2 FP inh 30, PAFAH1B3 FP inh 49, PAFAH1B2 FP inh 31 (no result: Apaf-1 inh, pPAFAH FP inh)
COc1cc(Cl)c(C)cc1NC(=O)CSc1ccc(C)cc1	PAFAH1B2 FP inh 34.0
CC(O)[C@H]1CNC(=O)C(=O)N1CCC12CC3CC(CC(C3)C1)C2 (some centres not stated)	PAFAH1B2 FP inh 25
CCCCN(C(=O)COC(=O)c1ccc(C=O)cc1)c1c(N)n(CCC)c(=O)[nH]c1=O	none
O=C(Nc1cccc(N2C(=O)C=CC2=O)c1)c1cccs1	none
O=C(c1ccc(CS(=O)Cc2ccc(Cl)cc2)o1)N1CCN(c2cccc(Cl)c2)CC1 (configuration not stated)	pPAFAH FP inh 26
CC(OC(=O)CCC(=O)c1ccc(Cl)s1)C(=O)NC1(C#N)CCCCC1 (configuration not stated)	none

Assay outcomes as filed in PubChem.
